For data set [1], the system named is T98G. Nature of the data set: Induction of apoptosis in human T98G cells assessed as increase in ROS production at 20 uM after 48 hrs by DCFH-DA staining-based flow cytometric analysis in presence of 10 uM ascorbic acid. Type of data set: functional, cell-based. (In general: A flow cytometer gives signals particle by particle.)
The test system of data set [2] is T98G. Nature of the data set: Anticancer activity against human T98G cells assessed as decrease in cell viability after 48 hrs by MTT assay. Type of data set: functional, cell-based. An outline of the steps:
(§1)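 Cells (T98G, U87-MG, NHA; 3 × 10^4 per well) plated, next day exposed to serial dilutions (1−50 μM) for 48 h at 37 °C, 5% CO2. MTT (5 mg/mL) added for 3 h; crystals solubilized in 50% DMF/20% SDS pH 4.5; OD at 620 nm. Viability = % of DMSO (0.1% final) controls. Means ± SEM, three experiments in triplicate.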
Background: Tetrazolium dyes change colour on reduction, which living cells bring about.

In data set [3] the target is T1, Mitogen-activated protein kinase; ERK1/ERK2 (Homo sapiens) (UniProt P27361+P28482). Nature of the data set: Induction of Erk1/2 phosphorylation in human T98G cells at 20 uM measured after 24 hrs by Western blot analysis in presence of 5 mM of NAC. Type of data set: cell-based. Summed up: (§2)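 T98G exposed to 20 μM for 5−120 min or 24 h, with or without 5 mM NAC. Lysates (Tris/deoxycholate/SDS/IGEPAL with protease and phosphatase inhibitors) immunoblotted with anti-p-ERK, ERK1/2 (1:1000), p-p38, p38; ECL detection; phospho signals normalized to total ERK1/2 or p38. Three experiments.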
T1 sequence (P27361 whole entry, looked up): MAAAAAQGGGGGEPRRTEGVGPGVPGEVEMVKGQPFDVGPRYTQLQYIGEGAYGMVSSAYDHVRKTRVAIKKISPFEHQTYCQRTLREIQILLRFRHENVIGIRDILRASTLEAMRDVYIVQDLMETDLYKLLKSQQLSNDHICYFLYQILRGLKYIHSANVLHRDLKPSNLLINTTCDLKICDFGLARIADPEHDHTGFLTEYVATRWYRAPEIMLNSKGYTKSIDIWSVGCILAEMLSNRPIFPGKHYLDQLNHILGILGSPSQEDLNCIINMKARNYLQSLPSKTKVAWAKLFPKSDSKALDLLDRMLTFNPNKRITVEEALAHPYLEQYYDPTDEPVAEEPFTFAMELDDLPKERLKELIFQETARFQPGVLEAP
T1 sequence (P28482 whole entry, looked up): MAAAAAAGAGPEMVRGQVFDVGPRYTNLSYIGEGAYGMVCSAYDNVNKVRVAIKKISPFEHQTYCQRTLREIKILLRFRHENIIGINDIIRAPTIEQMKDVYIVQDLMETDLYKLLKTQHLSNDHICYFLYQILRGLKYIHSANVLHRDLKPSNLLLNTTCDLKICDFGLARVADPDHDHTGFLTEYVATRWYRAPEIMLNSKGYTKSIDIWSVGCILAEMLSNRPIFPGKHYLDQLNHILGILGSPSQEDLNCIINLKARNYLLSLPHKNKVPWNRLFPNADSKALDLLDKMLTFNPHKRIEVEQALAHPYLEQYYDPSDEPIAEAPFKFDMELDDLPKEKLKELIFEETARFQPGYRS
For orientation: In western blotting, separated proteins are transferred to a membrane and probed.

The subject of data set [4] is T98G. Nature of the data set: Induction of apoptosis in human T98G cells assessed as decrease in mitochondrial depolarization at 20 uM after 24 hrs by […] fluorescence analysis in presence of 5 mM NAC. Type of data set: functional, cell-based. Summed up:
(§3)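 T98G treated with 20 μM for 4−24 h (NAC 5 mM where stated), then loaded with 5 nM TMRE for 30 min at 37 °C; fluorescence by flow cytometry (FL-2); percentage of cells with depolarized mitochondria reported. Three experiments in triplicate (n = 3 for NAC set).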

The nature of data set [5]: Toxicity in mouse. The class given is organism-based. Particulars: in vivo.
The next data set deals with U-87MG ATCC. The data set can be described thus: Anticancer activity against human U87MG cells assessed as decrease in cell viability at 50 uM after 48 hrs by MTT assay. Type of data set: functional, cell-based. Summed up: as §1
For data set [6], the system named is T98G. Nature of the data set: Induction of cell cycle arrest in human T98G cells assessed as accumulation at S phase at 1 to 20 uM after 48 hrs by flow cytometric analysis. Type of data set: functional, cell-based. An outline of the steps: (§4)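 2 × 10^5 cells per dish exposed 48 h (1−20 μM per legend); harvested, fixed in cold 70% ethanol at −20 °C, stained with propidium iodide plus RNase A (100 U/mL) 30 min at room temperature; percentage in G1, S, G2/M by flow cytometry. Three experiments in triplicate.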

In data set [7] the test system is T98G. The data set can be described thus: Induction of apoptosis in human T98G cells assessed as cell death at 20 uM after 48 hrs by propidium iodide staining based flow cytometric analysis. The class given is functional. Summed up: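 T98G cells grown in DMEM with 10% heat-inactivated FBS and 2 mM L-glutamine at 37 °C, 5% CO2, then exposed 24–48 h (range 1–50 μM). Percent hypodiploid nuclei counted by flow cytometry, debris gated out. Three experiments in triplicate, mean ± SEM.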

Data set [8] has as its system T98G. The data set can be described thus: Induction of apoptosis in human T98G cells assessed as increase in ROS production at 20 uM measured every 5 mins for 5 to 120 mins by DCFH-DA staining-based flow cytometric analysis in presence of 5 mM NAC. Type of data set: functional, cell-based. Summed up:
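T98G incubated with 20 μM, with or without 5 mM NAC pretreatment, for 5−120 min or 24 h; washed, resuspended at 2 × 10^5 cells/mL in HBSS with 10 μM DCFH-DA, 20 min at 37 °C; DCF fluorescence read by flow cytometry (FL1), also viewed by fluorescence microscopy.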

For data set [9], the target named is T2, MAP kinase p38 (Homo sapiens) (UniProt O15264+Q15759+Q16539+P53778). Nature of the data set: Induction of p38 phosphorylation in human T98G cells at 20 uM after 30 to 60 mins for 2 hrs by Western blot analysis in presence of 5 mM NAC. Type of data set: cell-based. Summed up:
as §2

For data set [10], the system named is T98G. Nature of the data set: Induction of apoptosis in human T98G cells assessed as increase in caspase-3 expression level at 20 uM after 24 hrs by Western blot analysis. The class given is functional, cell-based. An outline of the steps: (§5)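 T98G exposed to 20 μM for various times (0−48 h), NAC 5 mM where stated. Total lysates, or digitonin-permeabilized cytosolic and mitochondrial fractions (10000g, 15 min, 4 °C) for cytochrome c, blotted for caspase-3, caspase-9, PARP (1:1000), Bcl-2 (1:500), cytochrome c; β-actin loading control; ECL detection. Three experiments.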

Data set [11] has as its system T98G. Nature of the data set: Anticancer activity against human T98G cells assessed as decrease in cell viability at 50 uM after 48 hrs by MTT assay. The class given is functional. Summed up: as §1
Data set [12] has as its system T98G. The data set can be described thus: Induction of apoptosis in human T98G cells assessed as increase in mitochondrial depolarization at 20 uM after 4 hrs by […] fluorescence analysis. Type of data set: functional, cell-based. Summed up: as §3
Data set [13] concerns the target T1, Mitogen-activated protein kinase; ERK1/ERK2 (Homo sapiens). The data set can be described thus: Induction of Erk1/2 phosphorylation in human T98G cells at 20 uM measured every 5 mins for 2 hrs by Western blot analysis in presence of 5 mM of NAC. Type of data set: cell-based. An outline of the steps: as §2
Data set [14] concerns T98G. Nature of the data set: Induction of apoptosis in human T98G cells assessed as increase in mitochondrial depolarization at 20 uM by […] fluorescence analysis. Type of data set: functional, cell-based. Particulars: TDE = time-dependent effect. An outline of the steps:
as §3

Data set [15] has as its system T98G. The data set can be described thus: Induction of apoptosis in human T98G cells assessed as increase in subG1 population after 24 to 48 hrs by propidium iodide staining based flow cytometric analysis. The class given is functional, cell-based. Summed up: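 Cells treated 1−50 μM for 24 or 48 h, washed in PBS, resuspended in 0.1% sodium citrate, 0.1% Triton X-100, 50 μg/mL propidium iodide, 30 min at 4 °C in dark. Nuclei analyzed by flow cytometry, DNA on log scale, debris gated out; percent hypodiploid (sub-G1) nuclei reported. Three experiments in triplicate.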

In data set [16] the test system is T98G. The data set can be described thus: Induction of cell cycle arrest in human T98G cells assessed as accumulation at G2/M phase at 1 to 20 uM after 48 hrs by flow cytometric analysis. The class given is functional, cell-based. An outline of the steps:
as §4

Data set [17] addresses T2, MAP kinase p38 (Homo sapiens). Nature of the data set: Induction of p38 phosphorylation in human T98G cells at 20 uM after 30 to 60 mins for 2 hrs by Western blot analysis. The class given is cell-based. An outline of the steps:
as §2

Data set [18] concerns T98G. The data set can be described thus: Induction of apoptosis in human T98G cells assessed as decrease in Bcl-2 expression at 20 uM by Western blot analysis. Type of data set: functional, cell-based. Particulars: TDE = time-dependent effect. Summed up: as §5
In data set [19] the test system is T98G. Nature of the data set: Induction of apoptosis in human T98G cells assessed as cleavage PARP protein level at 20 uM after 24 hrs by Western blot analysis in presence of 5 mM NAC. The class given is functional, cell-based. An outline of the steps: as §5
The target of data set [20] is T2, MAP kinase p38 (Homo sapiens). Nature of the data set: Induction of p38 phosphorylation in human T98G cells at 20 uM measured after 24 hrs by Western blot analysis. Type of data set: cell-based. An outline of the steps: as §2
In data set [21] the target is T1, Mitogen-activated protein kinase; ERK1/ERK2 (Homo sapiens). Nature of the data set: Induction of Erk1/2 phosphorylation in human T98G cells at 20 uM measured after 24 hrs by Western blot analysis. Type of data set: cell-based. Summed up: as §2
The target in data set [22] is Mitogen-activated protein kinase 9 (Homo sapiens) (UniProt P45984). Nature of the data set: Induction of JNK phosphorylation in human T98G cells at 20 uM after 30 to 60 mins for 2 hrs by Western blot analysis. The class given is cell-based.
Sequence of Mitogen-activated protein kinase 9 (Homo sapiens) (P45984 whole entry, looked up): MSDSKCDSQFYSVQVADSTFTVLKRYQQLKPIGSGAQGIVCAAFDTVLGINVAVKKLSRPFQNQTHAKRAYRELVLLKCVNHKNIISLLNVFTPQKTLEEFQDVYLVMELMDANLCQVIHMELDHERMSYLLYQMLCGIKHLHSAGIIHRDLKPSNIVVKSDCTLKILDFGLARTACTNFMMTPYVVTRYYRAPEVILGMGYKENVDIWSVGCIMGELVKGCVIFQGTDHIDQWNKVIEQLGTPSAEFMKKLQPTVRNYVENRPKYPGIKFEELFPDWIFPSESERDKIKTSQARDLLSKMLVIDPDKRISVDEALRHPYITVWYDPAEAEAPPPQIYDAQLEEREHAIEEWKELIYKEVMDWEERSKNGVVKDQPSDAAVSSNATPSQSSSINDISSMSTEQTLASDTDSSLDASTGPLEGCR

Active and inactive are the calls of the source. No cut-off for these calls is given here.

Take `COc1cc(O)c(CC=C(C)C)c(O)c1C(=O)/C=C/c1ccc(O)cc1` [XANTHOHUMOL]: the result (in the data set with T98G [1]; in data set [3]; in the data set with T98G [4]; in the data set with T98G [6]; in the data set on T98G [8]; in data set [9]) was inactive. The outcome (in data set [13]; with T98G [16]; in the data set with T98G [19]; in [20]; in [22]) was inactive. In addition, the Activity entry in the data set with T98G [2] was “Dose-dependent effect”; in the data set on T98G [7] it was 40%; with T98G [11], 70%; in the data set with T98G [14] it was “tde”; in the data set with T98G [15] it was “Dose-dependent effect”; in the data set with T98G [18], “tde”. Moreover, in [5], the LD50 (as a rule, the dose expected to kill half of the subjects tested) turned out to be 500 mg/kg. Also, the outcome (in the data set with U-87MG ATCC; in the data set with T98G [10]; with T98G [12]; in data set [17]; in data set [21]) was Active.

Source of the values: ChEMBL document CHEMBL1932940, “Xanthohumol induces apoptosis in human malignant glioblastoma cells by increasing reactive oxygen species and activating MAPK pathways” (J Nat Prod, 2011).
